# Results from PubChem BioAssay.
# The source made the active and inactive calls.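 Rule for the calls, unless noted: active = inhibition of the reporter signal at or above 50%; inactive = inhibition below 50%.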
# Key:
# [1] = inhibitors of TNFa-induced NFkB p65 translocation, primary screen, imaging, HUVEC, MLSMR starter and 10KST1 sets (AID 438;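 active = inhibition above 20% together with a positive visual image hit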;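 note: compound added about 3h40 before a 20 min TNFalpha stimulation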;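 for inhibition: signal is the nuclear over cytoplasmic p65 intensity ratio per well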); conditions: HUVEC TNFa-induced p65 nuclear translocation; cell count: measured here: nuclei count (cytotoxicity indicator), at 2.08 µM; inhibition: at 2 µM, stronger effect = higher value, 0% TNFa-plus-vehicle, 100% no-TNFa wells
# [2] = inhibitors of mutant huntingtin aggregation, primary screen, imaging, exon1htt(103Q)mCFP cells, high-content imaging (AID 483;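 active = visual image review flags a hit and inhibition of aggregation exceeds 20%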;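 note: compound exposure lasted 3 days before fixation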;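 for nuclei count: percent of the per-plate median nuclei count of sample wells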); conditions: exon1htt(103Q)mCFP cell line, aggregate imaging, at 2 µM; inhibition of aggregation: stronger effect = higher value; nuclei count: measured here: cell count, toxicity
# [3] = inhibitors of E-selectin induction by TNFa, primary screen, imaging, HUVEC, immunofluorescence, MLSMR starter and 10KST1 sets (AID 487;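 active = visually confirmed hit in the image check and inhibition above 20%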;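 for inhibition: signal is fraction of cell area covered by stained E-selectin grains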;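 for nuclei count: 100% = median nuclei count of all wells on the same plate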); conditions: HUVEC TNFalpha-induced E-selectin immunofluorescence imaging, at 2 µM; inhibition: stronger effect = higher value; nuclei count: measured here: cell number, toxicity
# [4] = target: Voltage-gated potassium channel subunit beta-2 (Rattus norvegicus) (UniProt P62483); experiment: KvBeta enzyme negative modulators, primary screen, biochemical, NADPH fluorescence (AID 622;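 active = fluorescence slope higher than the sample average by over 3 SD, cut at about -0.22 in these data, passing the limit was not always enough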;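 note: slope of raw intensity against log time taken from 70 to 1610 s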); conditions: recombinant KvBeta, 4-cyanobenzaldehyde reduction, at 10 µM, stronger effect = higher value
# Chain of Voltage-gated potassium channel subunit beta-2 (Rattus norvegicus) (P62483 whole entry, looked up): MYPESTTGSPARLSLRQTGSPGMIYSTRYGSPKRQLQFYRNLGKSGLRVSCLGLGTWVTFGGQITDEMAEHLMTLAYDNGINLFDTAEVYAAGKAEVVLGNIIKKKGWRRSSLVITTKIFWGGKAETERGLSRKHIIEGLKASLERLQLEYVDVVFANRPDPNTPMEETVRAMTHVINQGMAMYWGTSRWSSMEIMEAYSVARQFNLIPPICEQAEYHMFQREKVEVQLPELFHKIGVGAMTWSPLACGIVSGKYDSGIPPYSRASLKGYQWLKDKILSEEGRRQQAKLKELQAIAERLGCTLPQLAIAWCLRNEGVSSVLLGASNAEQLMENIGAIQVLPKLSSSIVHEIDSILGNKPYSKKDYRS
# [5] = target: Voltage-gated potassium channel subunit beta-2 (Rattus norvegicus) (UniProt P62483); experiment: KvBeta positive modulators, primary screen, biochemical, NADPH fluorescence (AID 623;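 active = NADPH fluorescence slope more negative than the mean of all samples by about 3 SD, 99.7% confidence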;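 note: fluorescence intensity change per second fitted from 20 to 320 s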); conditions: Recombinant KvBeta, NADPH fluorescence decrease slope, 10 min; at 10 µM; stronger effect = lower value
# [6] = target: Muscarinic acetylcholine receptor M4 (Homo sapiens) (UniProt P08173); experiment: compounds altering M4/GIRK thallium flux, either direction, primary screen, M4 allosteric agonist project, cell-based, HEK293 M4/GIRK, BTC-AM (AID 625;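 active = fluorescence slope after compound addition differing from the mean of all tested samples at 99.7% confidence, mostly higher but some lower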;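 note: thallium influx through GIRK channels coupled to M4 in HEK293 cells with BTC-AM dye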); conditions: at 10 µM, actives lie on both sides
# Chain of Muscarinic acetylcholine receptor M4 (Homo sapiens) (P08173 whole entry, looked up): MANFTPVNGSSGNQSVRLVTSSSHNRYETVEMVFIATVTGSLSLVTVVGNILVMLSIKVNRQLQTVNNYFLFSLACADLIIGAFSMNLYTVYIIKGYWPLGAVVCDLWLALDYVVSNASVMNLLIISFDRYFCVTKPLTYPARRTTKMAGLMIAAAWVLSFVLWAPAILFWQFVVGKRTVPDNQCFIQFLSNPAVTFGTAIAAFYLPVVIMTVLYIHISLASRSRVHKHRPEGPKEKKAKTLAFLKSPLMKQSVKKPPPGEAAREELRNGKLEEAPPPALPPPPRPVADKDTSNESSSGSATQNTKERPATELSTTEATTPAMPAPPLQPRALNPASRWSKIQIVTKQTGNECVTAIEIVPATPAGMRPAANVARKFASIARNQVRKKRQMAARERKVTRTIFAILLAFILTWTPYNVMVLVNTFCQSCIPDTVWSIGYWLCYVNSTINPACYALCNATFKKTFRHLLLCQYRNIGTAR
# How it was run: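 Assay system: HEK293 cells with M4 receptor and GIRK channels / Controls: carbachol and DMSO controls / Schedule: 1 h dye loading, 2 min kinetic read / Technique: kinetic fluorescence with BTC-AM dye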
# [7] = inhibitors of Sendai virus-induced IRF3 signaling, primary screen, TLR/RLR signaling modifier project, cell-based, Sendai virus stimulus, luciferase, 10K MLSCN set (AID 602276;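 active = inhibition at or above 50% at 10 µM; inactive = inhibition below 50%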;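 note: firefly luciferase from ISG56 promoter only with Renilla not read in this screen; 0% = Sendai virus plus DMSO and 100% = medium plus DMSO without virus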); conditions: HEK293 RL24 IRF3 luciferase reporter, at 10 µM, stronger effect = higher value
# [8] = inhibitors of poly I:C-induced TLR3 signaling, primary screen, cell-based, poly I:C stimulus, luciferase, 10K MLSCN set (AID 602277); conditions: HEK293-TLR3 RL24 IRF3 luciferase reporter, at 10 µM, stronger effect = higher value
SMILES,cell count [1],inhibition [1],inhibition of aggregation [2],nuclei count [2] [%],inhibition [3],nuclei count [3] [%],fluorescence slope [4],NADPH fluorescence slope [5],fluorescence slope [6],inhibition [7],inhibition [8]
COc1ccc(CCNS(=O)(=O)c2ccc3c(c2)CCN3C(=O)CCC(=O)O)cc1OC,620,-6.5% (inactive),0.9% (inactive),125,-14.5% (inactive),121,-0.553 (inactive),7.1e-06 (inactive),0.00473 (inactive),12.6% (inactive),21.5% (inactive)
COCCn1c(SCC(=O)c2ccccc2)nc2c(c1=O)SC(C)C2 (stereo not drawn),232,7.3% (inactive),-6.9% (inactive),101,-17.9% (inactive),99.1,-0.45 (inactive),-0.000101 (inactive),0.00738 (inactive),1.47% (inactive),7.51% (inactive)
COc1cccc(N2CCN(Cc3nc(N)nc(Nc4ccccc4OC)n3)CC2)c1,495,2.9% (inactive),-8.8% (inactive),97.2,2.5% (inactive),104,-0.562 (inactive),-3.3e-05 (inactive),0.00593 (inactive),19% (inactive),17.2% (inactive)
CS(=O)(=O)N1CCN(CC2CC3C=CC2C3)CC1 (stereo not drawn),367,-3% (inactive),-5.6% (inactive),94.8,-18.9% (inactive),123,-0.199 (inactive),-2e-05 (inactive),0.00684 (inactive),14.1% (inactive),25.1% (inactive)
Cc1ccc(CNC(=O)C2CCCN(S(=O)(=O)c3cccnc3)C2)cc1 (stereo not drawn),313,-3.9% (inactive),-2.8% (inactive),89.2,-250% (inactive),88.5,-0.573 (inactive),2.7e-05 (inactive),0.00508 (inactive),-3.78% (inactive),-7.01% (inactive)
O=C(Cn1ncc2ccccc21)N1CCN(c2cccc(C(F)(F)F)c2)CC1,659,-5.8% (inactive),1.3% (inactive),114,-16.1% (inactive),122,-0.378 (inactive),-2.5e-05 (inactive),0.00602 (inactive),12% (inactive),21.1% (inactive)
COc1ccccc1-c1cc(C(=O)NCCCn2ccnc2)no1,459,-15.2% (inactive),-15.7% (inactive),106,49.5% (inactive),90,-0.291 (inactive),-2.7e-05 (inactive),0.00777 (inactive),5.02% (inactive),36% (inactive)
COCCNC(=O)c1ccc(Cl)c(Cl)c1,283,-9.1% (inactive),-23.9% (inactive),119,4.3% (inactive),116,-0.486 (inactive),-4.2e-05 (inactive),0.00569 (inactive),-9.14% (inactive),-8.45% (inactive)
O=C1c2ccccc2-c2nc3ncnn3c(-c3ccccc3)c21,377,-7.8% (inactive),-4.5% (inactive),83.8,-6.8% (inactive),107,-0.432 (inactive),-0.000383 (inactive),0.00449 (inactive),-11.4% (inactive),1.41% (inactive)
O=S(=O)(NCCSc1ccccc1)c1cccs1,652,-6.3% (inactive),-14.5% (inactive),103,-12.2% (inactive),104,-0.208 (inactive),-2e-05 (inactive),0.00557 (inactive),5.83% (inactive),11.1% (inactive)
CCn1cc(/C=C(/C#N)S(=O)(=O)c2ccccc2)cn1,593,-10.9% (inactive),7% (inactive),75,-61.5% (inactive),99.9,-0.488 (inactive),-9.1e-05 (inactive),0.00519 (inactive),-4.56% (inactive),-9.84% (inactive)
CCSc1nc2c(c(=O)n1CC)SC(C)C2 (stereo not drawn),224,2.8% (inactive),0.4% (inactive),92.4,8.4% (inactive),95,-0.401 (inactive),-0.000126 (inactive),0.00651 (inactive),7.34% (inactive),18.7% (inactive)
CC(NC(=O)c1ccccc1NC(=O)c1ccco1)C(=O)O (stereo not drawn),438,0.9% (inactive),-9.6% (inactive),100,-67.5% (inactive),121,-0.551 (inactive),-5.5e-05 (inactive),0.006 (inactive),23.6% (inactive),20% (inactive)
O=c1oc2ccccc2c(N2CCCCC2)c1CN1CCCCC1,731,-5.4% (inactive),-7.2% (inactive),108,25.6% (inactive),104,-0.549 (inactive),-6.2e-05 (inactive),0.00538 (inactive),-13.6% (inactive),-1.22% (inactive)
Cc1ccccc1-c1nc(CN2CCC(C(=O)NCCCN3CCOCC3)CC2)c(C)o1,598,-5.3% (inactive),-16.7% (inactive),89.8,-67.2% (inactive),102,-0.496 (inactive),6.2e-05 (inactive),0.00497 (inactive),-3.78% (inactive),22.4% (inactive)
CCN1CCN(c2c(Cl)cccc2NC(=O)c2ccco2)CC1,248,10.6% (inactive),-8.4% (inactive),77.9,-12.4% (inactive),84.2,-0.531 (inactive),-2.5e-05 (inactive),0.00466 (inactive),1.94% (inactive),29.2% (inactive)
Oc1ccc(N2CCN(C(c3cccnc3)c3nnnn3Cc3ccccc3)CC2)cc1 (stereo not drawn),612,1.4% (inactive),-2.4% (inactive),118,-71.6% (inactive),113,-0.468 (inactive),-0.000313 (inactive),0.0054 (inactive),9.52% (inactive),-11.5% (inactive)
CCOC(=O)CSC1=Nc2ccccc2C2=NC(CC(=O)NCc3cccs3)C(=O)N12 (stereo not drawn),224,7.2% (inactive),13.9% (inactive),81.6,26% (inactive),78.1,-0.572 (inactive),-5.5e-05 (inactive),0.00528 (inactive),0.227% (inactive),9.15% (inactive)
COc1ccc(CNc2nc(SCC(=O)NCc3ccco3)nc3ccccc23)cc1,705,0.9% (inactive),-24.8% (inactive),104,-50.5% (inactive),99.3,-0.484 (inactive),9.7e-05 (inactive),0.00602 (inactive),-0.825% (inactive),2.94% (inactive)
CCNC(=O)CC1C(=O)N(c2ccccc2)C(=O)N1Cc1ccc(OC)cc1 (stereo not drawn),442,5.9% (inactive),-1.6% (inactive),69.1,-289% (inactive),92.6,-0.567 (inactive),2e-05 (inactive),0.00553 (inactive),14.5% (inactive),21.8% (inactive)
COc1ccc(-c2cc(C(=O)NCCc3ccccc3)no2)cc1OC,364,-23% (inactive),-2.1% (inactive),98.3,-58.5% (inactive),105,-0.298 (inactive),-2.2e-05 (inactive),0.00599 (inactive),7.88% (inactive),-6.93% (inactive)
COc1ccc(Cl)cc1NC(=O)COc1cccc(-n2cnnn2)c1,371,1.2% (inactive),5.6% (inactive),102,10.9% (inactive),112,-0.528 (inactive),-1.9e-05 (inactive),0.00451 (inactive),6.87% (inactive),-12.1% (inactive)
COc1cc(C2Nc3cccc4cccc(c34)N2)cc(OC)c1O,372,-0.6% (inactive),29.3% (inactive),91.5,-27.6% (inactive),108,-0.464 (inactive),1.6e-05 (inactive),0.00443 (inactive),3.04% (inactive),5% (inactive)
Cc1ccc(-c2noc(C3CCCN(C(=O)c4ccc(F)cc4F)C3)n2)cc1 (stereo not drawn),753,-11.3% (inactive),1.1% (inactive),58.6,-21.5% (inactive),124,-0.274 (inactive),-6.5e-06 (inactive),0.00592 (inactive),-9.91% (inactive),-43.3% (inactive)
O=C1NC(=O)C2(CCC(C(=O)O)C2)N1 (stereo not drawn),557,-17.5% (inactive),-0.1% (inactive),100,-72.3% (inactive),119,-0.408 (inactive),3.7e-05 (inactive),0.00541 (inactive),13.2% (inactive),17.5% (inactive)
C=CCN1C(=O)/C(=C2/Sc3ccccc3N2C)SC1=Nc1c(C)n[nH]c1C,401,-0.2% (inactive),-18.2% (inactive),103,-70.1% (inactive),106,-0.519 (inactive),-2.3e-05 (inactive),0.00378 (inactive),12.6% (inactive),10.1% (inactive)
Cc1cc(-c2ccccc2)c2nncn2n1,304,0.9% (inactive),-3% (inactive),108,1.4% (inactive),107,-0.492 (inactive),-1.4e-05 (inactive),0.00457 (inactive),18.1% (inactive),15.3% (inactive)
Cc1ccc(CNC(=O)CCCn2c(=O)c3ccccc3n(CC(=O)NCc3ccco3)c2=O)cc1,451,-11.1% (inactive),-4% (inactive),114,-76.5% (inactive),97.1,-0.509 (inactive),-0.000209 (inactive),0.00296 (inactive),-6.73% (inactive),-15.2% (inactive)
